Measured values as given in ChEMBL document CHEMBL4118033, “Total Synthesis, Configuration Assignment, and Cytotoxic Activity Evaluation of Protulactone A” (J Nat Prod, 2017).
Active and inactive are the calls of the source. The rule behind the calls is not given here.

Legend:
Format in all cases: functional, cell-based
HL-60(TB) = test: Antiproliferative activity against human HL-60(TB) cells at 10 uM incubated for 48 hrs by sulforhodamine B assay
Summary of the method: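 Tested within the NCI60 cancer cell line panel screen run by the Developmental Therapeutics Program (Division of Cancer Treatment and Diagnosis, National Cancer Institute). Each stereoisomer was given at a single dose of 10 μM. Results are reported as one-dose mean graphs.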

NCI-H226 = test: Antiproliferative activity against human NCI-H226 cells at 10 uM incubated for 48 hrs by sulforhodamine B assay
Summary of the method: (§1)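 Run by the NCI Developmental Therapeutics Program (Division of Cancer Treatment and Diagnosis) as part of the NCI60 human tumour cell line panel screen. Each compound was tested at a single dose of 10 μM. Results are reported as one-dose mean graphs.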

NCI-H460 = test: Antiproliferative activity against human NCI-H460 cells at 10 uM incubated for 48 hrs by sulforhodamine B assay; summary of the method: as §1
HCT-15 = test: Antiproliferative activity against human HCT15 cells at 10 uM incubated for 48 hrs by sulforhodamine B assay; summary of the method: as §1
SF-539 = test: Antiproliferative activity against human SF539 cells at 10 uM incubated for 48 hrs by sulforhodamine B assay; summary of the method: as §1
SNB-19 = test: Antiproliferative activity against human SNB19 cells at 10 uM incubated for 48 hrs by sulforhodamine B assay; summary of the method: as §1
SNB-75 = test: Antiproliferative activity against human SNB75 cells at 10 uM incubated for 48 hrs by sulforhodamine B assay
Summary of the method: (§2)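 Run by the NCI Developmental Therapeutics Program (Division of Cancer Treatment and Diagnosis) as part of the NCI60 human tumour cell line panel. Each compound was tested in vitro at a single dose of 10 μM, and the data are reported as one-dose mean graphs across the panel.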

U-251 = test: Antiproliferative activity against human U251 cells at 10 uM incubated for 48 hrs by sulforhodamine B assay; summary of the method: as §2
SK-MEL-28 = test: Antiproliferative activity against human SK-MEL-28 cells at 10 uM incubated for 48 hrs by sulforhodamine B assay; summary of the method: as §1
OVCAR-5 = test: Antiproliferative activity against human OVCAR5 cells at 10 uM incubated for 48 hrs by sulforhodamine B assay; summary of the method: as §1
OVCAR-8 = test: Antiproliferative activity against human OVCAR8 cells at 10 uM incubated for 48 hrs by sulforhodamine B assay; summary of the method: as §1
SK-OV-3 = test: Antiproliferative activity against human SKOV3 cells at 10 uM incubated for 48 hrs by sulforhodamine B assay; summary of the method: as §1
786-0 = test: Antiproliferative activity against human 786-0 cells at 10 uM incubated for 48 hrs by sulforhodamine B assay; summary of the method: as §1
A498 = test: Antiproliferative activity against human A498 cells at 10 uM incubated for 48 hrs by sulforhodamine B assay; summary of the method: as §1
CAKI-1 = test: Antiproliferative activity against human Caki1 cells at 10 uM incubated for 48 hrs by sulforhodamine B assay; summary of the method: as §1

SMILES	Activity (HL-60(TB))	Activity (NCI-H226)	Activity (NCI-H460)	Activity (HCT-15)	Activity (SF-539)	Activity (SNB-19)	Activity (SNB-75)	Activity (U-251)	Activity (SK-MEL-28)	Activity (OVCAR-5)	Activity (OVCAR-8)	Activity (SK-OV-3)	Activity (786-0)	Activity (A498)	Activity (CAKI-1)
O=C1C[C@H]2O[C@H]([C@@H](O)c3ccccc3)[C@H](O)[C@H]2O1	Active	Active	Active	Active	Active	Active	Active	Active	Active	Active	Active	Active	Active	Active	Active
CC(=O)O[C@H](C)[C@@H]1O[C@@H]2CC(=O)O[C@@H]2[C@H]1O	inactive	inactive	inactive	inactive	inactive	inactive	inactive	inactive	inactive	inactive	inactive	inactive	inactive	inactive	inactive
CC(=O)O[C@H](C)[C@H]1O[C@H]2CC(=O)O[C@H]2[C@@H]1O	inactive	inactive	inactive	inactive	inactive	inactive	inactive	inactive	inactive	inactive	inactive	inactive	inactive	inactive	inactive
CC(=O)O[C@@H](C)[C@H]1O[C@H]2CC(=O)O[C@H]2[C@@H]1O	inactive	inactive	inactive	inactive	inactive	inactive	inactive	inactive	inactive	inactive	inactive	inactive	inactive	inactive	inactive
O=C(/C=C/c1ccccc1)O[C@H](c1ccccc1)[C@@H]1O[C@@H]2CC(=O)O[C@@H]2[C@H]1O	Active	Active	Active	Active	Active	Active	Active	Active	Active	Active	Active	Active	Active	Active	Active
CC(=O)O[C@@H](C)[C@@H]1O[C@@H]2CC(=O)O[C@@H]2[C@H]1O	inactive	inactive	inactive	inactive	inactive	inactive	inactive	inactive	inactive	inactive	inactive	inactive	inactive	inactive	inactive
O=C1C[C@H]2O[C@H]([C@H](O)c3ccccc3)[C@H](O)[C@H]2O1	Active	Active	Active	Active	Active	Active	Active	Active	Active	Active	Active	Active	Active	Active	Active
